# Measurements: ChEMBL document CHEMBL1135445, “4'-Arylpyrrolomorphinans: effect of a pyrrolo-N-benzyl substituent in enhancing delta-opioid antagonist activity” (J Med Chem, 2002)
# pEC50, pKi: −log10 of the molar value. Values joined by “and” are separate entries in the source; they are usually repeats but may differ in a detail not shown here. Equal values may be shown once.
# How the values were obtained:
# [1] = Selectivity ratio towards Opioid receptor kappa 1 to Opioid receptor delta 1
# [2] = target: T1, Kappa-type opioid receptor (Homo sapiens, UniProt P41145); test: Binding affinity towards recombinant human Opioid receptor kappa 1 transfected in to CHO cells for the displacement of [3H]U-69593; type: cell-based
# T1 sequence (P41145 whole entry): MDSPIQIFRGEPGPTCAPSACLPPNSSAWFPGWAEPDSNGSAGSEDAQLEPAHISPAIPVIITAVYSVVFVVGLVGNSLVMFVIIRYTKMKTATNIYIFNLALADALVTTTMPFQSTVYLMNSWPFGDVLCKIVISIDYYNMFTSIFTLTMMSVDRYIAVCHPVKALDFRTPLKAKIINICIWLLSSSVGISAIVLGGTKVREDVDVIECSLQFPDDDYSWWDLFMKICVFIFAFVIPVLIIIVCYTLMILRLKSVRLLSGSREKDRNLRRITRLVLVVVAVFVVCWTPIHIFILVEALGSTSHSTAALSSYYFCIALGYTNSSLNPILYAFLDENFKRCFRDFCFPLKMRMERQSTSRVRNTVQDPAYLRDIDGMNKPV
# How it was run: (§1)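 Radioligand displacement (Ki) at cloned human opioid receptors expressed in CHO cells. Radioligands: [3H]DAMGO for mu, [3H]Cl-DPDPE for delta, [3H]U69593 for kappa.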
# [3] = target: T2, Delta-type opioid receptor (Homo sapiens, UniProt P41143); test: Binding affinity towards recombinant human Opioid receptor delta 1 transfected in to CHO cells for the displacement of [3H]Cl-DPDPE (delta); type: cell-based; how it was run: as §1
# T2 sequence (P41143 whole entry): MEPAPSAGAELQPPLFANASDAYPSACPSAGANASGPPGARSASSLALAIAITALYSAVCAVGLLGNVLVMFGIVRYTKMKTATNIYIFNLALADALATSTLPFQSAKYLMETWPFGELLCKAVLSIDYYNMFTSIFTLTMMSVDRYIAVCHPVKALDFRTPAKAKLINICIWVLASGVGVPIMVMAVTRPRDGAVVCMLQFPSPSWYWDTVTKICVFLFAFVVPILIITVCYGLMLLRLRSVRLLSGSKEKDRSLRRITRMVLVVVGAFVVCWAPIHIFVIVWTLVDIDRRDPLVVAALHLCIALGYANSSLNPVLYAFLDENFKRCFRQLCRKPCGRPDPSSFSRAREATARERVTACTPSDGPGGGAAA
# Mu-type opioid receptor [4] = target: T3, Mu-type opioid receptor (Homo sapiens, UniProt P35372); test: Binding affinity towards recombinant human Opioid receptor mu 1 transfected in to CHO cells for the displacement of [3H]DAMGO (mu); type: cell-based; how it was run: as §1
# T3 sequence (P35372 whole entry): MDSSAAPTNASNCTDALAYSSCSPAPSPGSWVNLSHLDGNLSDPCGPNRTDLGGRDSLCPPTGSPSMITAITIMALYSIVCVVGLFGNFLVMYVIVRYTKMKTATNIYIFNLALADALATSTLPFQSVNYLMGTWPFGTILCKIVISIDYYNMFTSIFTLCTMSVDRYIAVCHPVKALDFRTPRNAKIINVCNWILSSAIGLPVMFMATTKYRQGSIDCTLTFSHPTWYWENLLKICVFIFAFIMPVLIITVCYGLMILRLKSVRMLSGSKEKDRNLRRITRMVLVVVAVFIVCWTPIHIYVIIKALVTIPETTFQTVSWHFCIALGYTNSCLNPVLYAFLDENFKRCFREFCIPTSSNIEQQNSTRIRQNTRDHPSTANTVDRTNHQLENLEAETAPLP
# [5] = target: Opioid receptors; mu & delta (Homo sapiens) (UniProt P41143+P35372); test: Selectivity ratio of Opioid receptor mu 1 to Opioid receptor delta 1; type: protein assay
# Sequence of Opioid receptors; mu & delta (Homo sapiens) (P35372 whole entry, looked up): as the sequence (P35372 whole entry) above
# Sequence of Opioid receptors; mu & delta (Homo sapiens) (P41143 whole entry, looked up): as the sequence (P41143 whole entry) above
# [6] = target: T1, Kappa-type opioid receptor; test: Binding affinity towards recombinant human Opioid receptor kappa 1 transfected in to CHO cells for the displacement of […]; type: cell-based; how it was run: as §1
# [7] = target: T2, Delta-type opioid receptor; test: The antagonistic activity tested in [35S]GTP-gamma-S, Recombinant Human Opioid receptor delta 1 transfected in to CHO cells for the displacement of [3H]Cl-DPDPE (delta); type: functional, cell-based
# How it was run: (§2)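 [35S]GTPγS binding in CHO cells expressing cloned human opioid receptors. Antagonist affinity (Ke) was derived from the compound's blockade of a standard agonist: DAMGO at mu, Cl-DPDPE at delta, U69593 at kappa.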
# Mu-type opioid receptor [8] = target: T3, Mu-type opioid receptor; test: The antagonistic activity tested in [35S]-GTP-gamma S Recombinant Human Opioid receptor mu 1 transfected in to CHO cells for the displacement of [3H]DAMGO (mu); type: functional, cell-based; how it was run: as §2
# [9] = target: T1, Kappa-type opioid receptor; test: The antagonistic activity of compound was tested in [35S]GTP-gamma-S, Recombinant Human Opioid receptor kappa 1 transfected in to CHO cells for the displacement of [3H]U-69593; type: functional, cell-based; how it was run: as §2
# [10] = target: T2, Delta-type opioid receptor; test: The antagonistic activity tested in [35S]GTP-gamma-S, Recombinant Human Opioid receptor delta 1 in to CHO cells for the displacement of [3H]Cl-DPDPE (delta); type: functional, cell-based; how it was run: as §2
# Mu-type opioid receptor [11] = target: T3, Mu-type opioid receptor; test: Selectivity ratio Opioid receptor mu 1 to Opioid receptor delta 1
# Mu-type opioid receptor [12] = target: T3, Mu-type opioid receptor; test: The partial agonist activity tested in [35S]-GTP-gamma S Recombinant Human Opioid receptor mu 1 transfected in to CHO cells for the displacement of [3H]-DAMGO (mu); type: functional, cell-based
# [13] = target: T2, Delta-type opioid receptor; test: Partial agonist activity tested in [35S]GTP-gamma-S, Recombinant Human Opioid receptor delta 1 transfected in to CHO cells for the displacement of [3H]Cl-DPDPE (delta); type: functional, cell-based
# [14] = target: T2, Delta-type opioid receptor; test: Binding affinity towards recombinant humanOpioid receptor delta 1 transfected in to CHO cells for the displacement of [3H]Cl-DPDPE (delta); type: cell-based; how it was run: as §1
SMILES,Ratio [1],pKi [2],pKi [3],pKi (Mu-type opioid receptor [4]),Ratio [5],pKi [6],Ke [7] [nM],Ke (Mu-type opioid receptor [8]) [nM],Ke [9] [nM],Ke [10] [nM],Ratio (Mu-type opioid receptor [11]),pEC50 (Mu-type opioid receptor [12]),pEC50 [13],pKi [14]
COc1ccc2c3c1O[C@H]1c4c(c(-c5ccccc5)cn4Cc4ccccc4)C[C@@]4(O)C(C2)N(C)CC[C@]314,> 31,< 5.00,6.49,< 5.00,> 31,–,–,–,–,–,–,–,–,–
Cc1c(-c2ccccc2)c2c(n1Cc1ccccc1)[C@@H]1Oc3c(O)ccc4c3[C@@]13CCN(CC1CC1)C(C4)[C@]3(O)C2,–,–,7.76,7.28,3 and 5,6.74,3.68,17.7,306,–,–,–,–,–
Cc1ccc(-c2cn(Cc3ccccc3)c3c2C[C@@]2(O)C4Cc5ccc(O)c6c5[C@@]2(CCN4CC2CC2)[C@H]3O6)cc1,–,–,7.63,7.11,–,6.97,–,–,61.1,2.37,3.3,5.87,–,–
Oc1ccc2c3c1O[C@H]1c4[nH]c5ccccc5c4C[C@@]4(O)[C@@H](C2)N(CC2CC2)CC[C@]314,–,–,–,–,–,–,0.11,4.26,4.95,–,–,–,–,–
CN1CC[C@]23c4c5ccc(O)c4O[C@H]2c2c(c(-c4ccccc4)cn2Cc2ccccc2)C[C@@]3(O)C1C5,1.6,6.73,6.94,7.31,0.43,–,–,14.1,1160,–,–,–,7.26,–
Oc1ccc2c3c1O[C@H]1c4c(c(-c5ccccc5)cn4Cc4ccccc4)C[C@@]4(O)C(C2)N(CC2CC2)CC[C@]314,–,–,–,7.77,–,6.92,–,–,–,–,–,–,–,7.86
CCCN1CC[C@]23c4c5ccc(O)c4O[C@H]2c2c(c(-c4ccccc4)cn2Cc2ccccc2)C[C@@]3(O)C1C5,–,–,7.67,7.40,–,6.72,6.4,45.3,210,–,–,–,–,–
